The values below come from ChEMBL document CHEMBL1127645, “Synthesis, structure-activity relationships, and pharmacological evaluation of a series of fluorinated 3-benzyl-5-indolecarboxamides: identification of 4-[[5-[((2R)-2-methyl-4,4,4-trifluorobutyl)carbamoyl]-1-methyl indol- 3-yl]methyl]-3-methoxy-N-[(2-methylphenyl)sulfonyl]benzamide, a potent, …” (J Med Chem, 1994).

Series [1] deals with T1, Cysteinyl leukotriene receptor 1 (Cavia porcellus) (UniProt Q2NNR5).
T1 sequence (whole entry): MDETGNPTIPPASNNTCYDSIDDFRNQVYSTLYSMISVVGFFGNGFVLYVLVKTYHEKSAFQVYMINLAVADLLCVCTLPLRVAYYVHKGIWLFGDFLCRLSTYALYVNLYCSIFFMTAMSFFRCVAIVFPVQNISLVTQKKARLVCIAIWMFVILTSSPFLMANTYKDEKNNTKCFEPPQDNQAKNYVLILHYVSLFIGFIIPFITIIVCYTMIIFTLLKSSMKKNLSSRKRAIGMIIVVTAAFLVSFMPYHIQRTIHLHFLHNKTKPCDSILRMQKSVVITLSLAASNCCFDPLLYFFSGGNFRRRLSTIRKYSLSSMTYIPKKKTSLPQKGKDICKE
Description: Binding constant in guinea pig tracheal spirals with LTE4. It counts as tissue-based. The settings on record: Trachea. In short, it runs like this: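 Guinea pig tracheal spirals contracted with LTE4 as agonist. Antagonist KB derived from concentration-response curves and reported as -log(KB) (pKB); n = number of concentration-response curves.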

Series [2] concerns the target T2, Cysteinyl leukotriene receptor 1 (Cavia porcellus, UniProt Q2NNR5).
T2 sequence (Q2NNR5 whole entry): T1 sequence (whole entry)
As to the kind of experiment: Inhibition constant for displacement of [3H]LTD4 on guinea pig lung parenchymal membranes. The format is tissue-based, Lung parenchyma. In short, it runs like this: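 Guinea pig lung parenchymal membranes; competitive displacement of [3H]LTD4. Ki taken as mean of two experiments, each run in duplicate on separate membrane batches.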

In the next series the test system is Cavia porcellus. As to the kind of experiment: Percent inhibition of protection from LTD4-induced dyspnea in a conscious guinea pig administered through oral route at a dose of 3 umol/kg. It counts as functional.
Series [3] in a line: Bioavailability in guinea pig. The format is ADME, organism-based, Cavia porcellus. The settings on record: in vivo.
For series [4], the target named is Alpha-2 adrenergic receptor (Mus musculus) (UniProt P30545+Q01338+Q01337). As to the kind of experiment: Compound was evaluated for the selectivity of alpha 2 adrenergic receptors isolated from mouse vas deferens by displacing clonidine. The format is functional, tissue-based. Summed up:
(§1)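 Isolated-tissue functional selectivity screen, run at a single standard concentration of 10 μM, recording any change in the response to the receptor agonist.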

Series [5] in a line: Compound was evaluated for clearance in rat. It counts as ADME, organism-based. The settings on record: in vivo.
Series [6] deals with Histamine H1 receptor (Cavia porcellus) (UniProt P31389). As to the kind of experiment: Compound was evaluated for the selectivity of Histaminergic 1 receptor isolated from guinea pig ileum by displacing histamine. The format is tissue-based. Summed up: as §1
For series [7], the target named is Muscarinic acetylcholine receptor (Homo sapiens) (UniProt P20309+P08173+P11229+P08172+P08912). As to the kind of experiment: Compound was evaluated for the selectivity of Muscarinic receptors isolated from guinea pig ileum by displacing acetylcholine. As to conditions: Cavia porcellus, target entry is the homologue from another species. It counts as tissue-based. In short, it runs like this:
as §1

Series [8] can be described thus: Compound was evaluated for the oral bioavailability in rat. The settings on record: in vivo, read-out: Bioavailabiility. It counts as ADME, organism-based.
The target of series [9] is T3, Thromboxane A2 receptor (Rattus norvegicus) (UniProt P34978).
T3 sequence (whole entry): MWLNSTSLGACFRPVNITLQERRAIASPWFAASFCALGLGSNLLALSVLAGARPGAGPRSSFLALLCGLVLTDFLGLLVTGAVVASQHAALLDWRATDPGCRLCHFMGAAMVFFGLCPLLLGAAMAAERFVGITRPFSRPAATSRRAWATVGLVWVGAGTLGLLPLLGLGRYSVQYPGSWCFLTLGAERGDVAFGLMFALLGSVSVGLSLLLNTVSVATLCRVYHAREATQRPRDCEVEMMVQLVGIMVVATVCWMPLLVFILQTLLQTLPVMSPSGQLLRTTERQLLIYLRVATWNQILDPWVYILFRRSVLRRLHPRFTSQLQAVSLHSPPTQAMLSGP
As to the kind of experiment: Compound was evaluated for the selectivity of Thromboxane 1 receptors isolated from rat aorta by displacing U-46,619. It counts as functional, tissue-based. In short, it runs like this:
as §1

Series [10] can be described thus: ED50 (p.o.) / ED50 (i.v.) ratio of the compound. The format is functional. In short, it runs like this: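 Ratio of oral ED50 to intravenous ED50 from the conscious guinea pig LTD4-induced dyspnea model, used as an index of oral bioavailability.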
In series [11] the target is T4, Prostaglandin E2 receptor EP1 subtype (Homo sapiens) (UniProt P34995).
T4 sequence (whole entry): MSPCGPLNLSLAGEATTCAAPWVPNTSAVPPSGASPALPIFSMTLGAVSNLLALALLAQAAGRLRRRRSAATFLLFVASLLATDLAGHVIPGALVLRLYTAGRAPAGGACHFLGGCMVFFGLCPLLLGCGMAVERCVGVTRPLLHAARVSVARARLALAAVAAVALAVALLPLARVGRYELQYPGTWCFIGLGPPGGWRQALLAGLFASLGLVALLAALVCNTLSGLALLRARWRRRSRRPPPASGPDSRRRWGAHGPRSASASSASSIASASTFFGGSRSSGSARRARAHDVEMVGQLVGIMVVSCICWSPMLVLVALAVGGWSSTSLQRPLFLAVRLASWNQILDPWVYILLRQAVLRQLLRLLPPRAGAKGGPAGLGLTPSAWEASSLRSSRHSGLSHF
As to the kind of experiment: Compound was evaluated for the selectivity of Prostaglandin 1 receptors isolated from guinea pig ileum by displacing PGE-2. The settings on record: Cavia porcellus, target entry is the homologue from another species.

Series [12] can be described thus: Clearance in guinea pig. It counts as ADME, organism-based, Cavia porcellus. As to conditions: in vivo.
Series [13] can be described thus: Compound was evaluated for the clearance in dog. The format is ADME, organism-based, Canis lupus familiaris. As to conditions: in vivo.
The target in series [14] is Beta-1 adrenergic receptor (Cavia porcellus) (UniProt B0FL73). As to the kind of experiment: Compound was evaluated for the selectivity of Beta 1 adrenergic receptors isolated from guinea pig right atrium by displacing isoproterenol. The format is functional, tissue-based. As to conditions: Cardiac atrium. In short, it runs like this: as §1
Series [15] concerns the target Prostaglandin E2 receptor EP2 subtype (Homo sapiens) (UniProt P43116). As to the kind of experiment: Compound was evaluated for the selectivity of Prostaglandin 2 receptors isolated from guinea pig ileum by displacing PGE-2. It counts as tissue-based. As to conditions: Cavia porcellus; Trachea; in the assay text read “guinea pig trachea” for “guinea pig ileum”; target entry is the homologue from another species. Summed up: as §1

The target of series [16] is T1, Cysteinyl leukotriene receptor 1 (Cavia porcellus). Description: Effective dose for the inhibition of percent protection from LTD4-induced dyspnea in a conscious guinea pig administered through oral route. The format is functional. Summed up:
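Conscious guinea pig dyspnea model with LTD4 challenge; percent protection from dyspnea plotted against dose (oral or intravenous). ED50 obtained by regression using at least three doses from the linear portion of the dose-response curve; SEM for percent protection was generally ≤25% at each dose.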

Series [17] is described as follows: Compound was evaluated for the oral bioavailability in dog. The format is ADME, organism-based, Canis lupus familiaris. As to conditions: in vivo, read-out: Bioavailabiility.
Series [18] concerns Cysteinyl leukotriene receptor (Cavia porcellus). As to the kind of experiment: Inhibition of percent protection from LTD4-induced dyspnea in a conscious guinea pig administered intravenously.

Some results are limits rather than exact numbers.

Beta-1 adrenergic receptor (Cavia porcellus), sequence (B0FL73 1-467): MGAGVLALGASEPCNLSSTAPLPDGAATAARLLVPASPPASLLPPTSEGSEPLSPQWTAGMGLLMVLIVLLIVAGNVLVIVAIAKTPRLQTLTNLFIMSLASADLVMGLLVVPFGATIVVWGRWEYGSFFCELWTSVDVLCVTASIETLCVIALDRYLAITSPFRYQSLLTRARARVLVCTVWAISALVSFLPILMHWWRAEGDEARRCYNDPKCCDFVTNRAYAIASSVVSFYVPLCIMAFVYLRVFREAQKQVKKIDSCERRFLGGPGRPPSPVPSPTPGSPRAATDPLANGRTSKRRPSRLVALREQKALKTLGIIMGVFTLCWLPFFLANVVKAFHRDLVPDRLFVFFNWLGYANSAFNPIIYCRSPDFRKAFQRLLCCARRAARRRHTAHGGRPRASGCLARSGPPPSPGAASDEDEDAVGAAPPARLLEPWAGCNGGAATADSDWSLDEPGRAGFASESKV
Histamine H1 receptor (Cavia porcellus), sequence (P31389 whole entry): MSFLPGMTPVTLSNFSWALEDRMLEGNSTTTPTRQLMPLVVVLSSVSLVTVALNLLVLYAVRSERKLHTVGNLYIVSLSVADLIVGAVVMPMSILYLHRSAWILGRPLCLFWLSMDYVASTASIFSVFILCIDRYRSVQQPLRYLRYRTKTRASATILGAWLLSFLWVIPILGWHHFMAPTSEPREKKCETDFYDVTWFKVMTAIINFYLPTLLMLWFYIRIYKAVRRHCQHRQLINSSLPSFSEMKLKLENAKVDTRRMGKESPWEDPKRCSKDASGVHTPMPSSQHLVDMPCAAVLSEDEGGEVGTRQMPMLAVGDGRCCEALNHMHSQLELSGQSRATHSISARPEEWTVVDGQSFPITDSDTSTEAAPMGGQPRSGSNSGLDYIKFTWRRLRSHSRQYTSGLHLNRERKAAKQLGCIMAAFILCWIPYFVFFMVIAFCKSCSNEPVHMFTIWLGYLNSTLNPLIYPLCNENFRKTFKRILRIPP
Prostaglandin E2 receptor EP2 subtype (Homo sapiens), sequence (P43116 whole entry): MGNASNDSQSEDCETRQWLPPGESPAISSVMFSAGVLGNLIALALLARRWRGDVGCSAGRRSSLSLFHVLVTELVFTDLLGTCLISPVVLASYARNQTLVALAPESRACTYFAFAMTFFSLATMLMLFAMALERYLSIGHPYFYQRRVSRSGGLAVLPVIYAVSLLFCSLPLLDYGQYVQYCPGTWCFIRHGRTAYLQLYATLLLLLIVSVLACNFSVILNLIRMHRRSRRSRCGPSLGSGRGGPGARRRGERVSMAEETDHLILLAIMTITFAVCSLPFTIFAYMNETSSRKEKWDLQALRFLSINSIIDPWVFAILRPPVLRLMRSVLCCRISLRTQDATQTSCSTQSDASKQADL

Broadly, the pKB is −log10 of the KB, conventionally taken in molar units. Low values mean a large KB, high ones a small KB. A word on the Ki: it is the equilibrium dissociation constant of an inhibitor or competing ligand from its target. Low values mean a stronger hold on the target, high ones a looser hold on the target. The inhibition in vivo is how much of the control response was suppressed. A higher inhibition in vivo goes with strong suppression. With `COc1cc(C(=O)NS(=O)(=O)c2ccccc2C)ccc1Cc1cn(C)c2ccc(C(=O)NCCC(C(F)(F)F)C(F)(F)F)cc12`, in series [1], the negative logarithm of the KB (pKB) amounted to 9.3. The same compound gave an inhibitory constant (Ki) in series [2] of 1200 pM. Further, in the series with Cavia porcellus, the inhibition in vivo at 3 µmol/kg is 19%.

The term clearance denotes the rate of elimination divided by the concentration. Lower therefore signals a low capacity for elimination. What is called ED50 is the midpoint of the dose-response relation. Low values mean greater potency, high ones weaker potency. As for `COc1cc(C(=O)NS(=O)(=O)c2ccccc2C)ccc1Cc1cn(C)c2ccc(C(=O)NC[C@H](C)CC(F)(F)F)cc12`, the bioavailability in series [3] stood at 15%; in series [8] it was 33%; in [17], 38%. The pKB in [4] is under 5; in series [1], 10.1; in series [6], under 5; in series [7], under 5; in [9], under 5; in series [11] it was 5.23. Further, the negative logarithm of the KB (pKB) in [14] and in [15] was under 5 in each case. The clearance in series [5] was 1.17 mL/min/kg; in [12], 14.2 mL/min/kg; in series [13] it was 5.17 mL/min/kg. For the same compound, in series [2], affinity was put at a Ki of 420 pM. In addition, the Ratio in series [10] was 52. For the same compound, the ED50 in series [16] worked out at 1.14 µmol/kg; in series [18] it was 0.022 µmol/kg.
